From ChEMBL document CHEMBL3259611, “Suppression of inflammatory responses by handelin, a guaianolide dimer from Chrysanthemum boreale, via downregulation of NF-κB signaling and pro-inflammatory cytokine production” (J Nat Prod, 2014)
Active and inactive are the calls of the source. The calls are words filed in the database; no cut-off is given here.

Key:
RAW264.7 [1] = test: Antiinflammatory activity in mouse RAW264.7 cells assessed as inhibition of LPS-induced nitric oxide production administered 30 mins prior to LPS challenge measured after 20 hrs by Griess assay; format: functional, cell-based
In short: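 RAW 264.7 cells at 3 × 10^5 cells/mL in phenol red-free 10% FBS DMEM, pretreated for 30 min, then given 1 μg/mL LPS for 20 h. Nitrite in the medium was read by Griess reaction at 540 nm against a sodium nitrite standard curve. % inhibition was calculated versus vehicle control, and IC50 by nonlinear regression. Mean ± SD of triplicates.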

RAW264.7 [2] = test: Inhibition of LPS-induced NF-kappaB transcriptional activity in mouse RAW264.7 cells treated 2 hrs prior to LPS challenge measured after 16 hrs by SEAP reporter gene assay relative to control; format: cell-based
In short: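 NF-κB SEAP reporter assay in RAW 264.7 cells: 2 h compound pretreatment, then LPS for 16 h. Supernatants heated 65 °C for 5 min, then reacted with 2 M diethanolamine, 1 mM MgCl2 and 500 μM MUP for 1 h at 37 °C in the dark. Fluorescence read at ex 360/em 449 nm and normalized to protein. Expressed relative to vehicle control without LPS; triplicates.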

[3] = molecular target: Transcription factor p65 (Mus musculus) (UniProt Q04207); test: Inhibition of LPS-induced NF-kappaB p65 binding to DNA in mouse RAW264.7 cells at 10 to 40 uM after 1.5 hrs by spectrophotometry; format: cell-based
Sequence of Transcription factor p65 (Mus musculus) (Q04207 whole entry): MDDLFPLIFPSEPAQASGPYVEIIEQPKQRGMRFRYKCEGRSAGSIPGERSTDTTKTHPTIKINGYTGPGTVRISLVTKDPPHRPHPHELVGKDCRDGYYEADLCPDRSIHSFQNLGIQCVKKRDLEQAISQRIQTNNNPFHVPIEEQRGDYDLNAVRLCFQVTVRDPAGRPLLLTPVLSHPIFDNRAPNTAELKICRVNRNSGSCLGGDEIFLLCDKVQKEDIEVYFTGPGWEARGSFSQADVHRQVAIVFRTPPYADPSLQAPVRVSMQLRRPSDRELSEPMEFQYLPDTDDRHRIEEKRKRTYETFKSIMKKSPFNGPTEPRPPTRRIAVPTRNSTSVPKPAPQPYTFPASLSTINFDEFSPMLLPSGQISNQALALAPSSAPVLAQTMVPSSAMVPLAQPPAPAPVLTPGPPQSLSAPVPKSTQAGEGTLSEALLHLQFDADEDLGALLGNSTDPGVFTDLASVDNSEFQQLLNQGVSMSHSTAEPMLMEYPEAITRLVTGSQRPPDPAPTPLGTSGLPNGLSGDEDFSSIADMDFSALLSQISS

[4] = molecular target: MAP kinase p38 (Mus musculus) (UniProt P47811+O08911+Q9WUI1+Q9Z1B7); test: Inhibition LPS-induced p38 kinase phosphorylation in mouse RAW264.7 cells at 10 to 40 uM administered 30 mins prior to LPS challenge measured after 30 mins by Western blotting analysis; format: cell-based
In short: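 RAW 264.7 cells pretreated with compound for 30 min, then stimulated with LPS for an additional 30 min. Lysates resolved by 6−15% SDS-PAGE and blotted to PVDF. Primary antibodies were applied overnight at 4 °C and secondary antibodies for 2 h at room temperature. Detection by ECL. Tests in triplicate; blots representative of three separate experiments.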

Rattus norvegicus [5] = test: Antiinflammatory activity in rat paw edema model assessed as inhibition of carrageenan-induced paw edema at 10 mg/kg, po administered 30 mins prior to carrageenan challenge measured after 4 hrs relative to vehicle-treated control; format: functional
In short: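 Male SD rats (150−170 g) given compound orally in 0.5% CMC-Na 30 min before subplantar injection of 0.1 mL 1% carrageenan; the contralateral paw received saline. Paw volume was measured by plethysmometer from 0 to 6 h, with inhibition taken at 4 h versus vehicle. Mean ± SD, n = 6.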

Rattus norvegicus [6] = test: Antiinflammatory activity in rat paw edema model assessed as inhibition of carrageenan-induced iNOS protein expression in paw tissue at 20 mg/kg, po administered 30 mins prior to carrageenan challenge measured after 6 hrs by Western blotting analysis relative to vehicle-treated control; format: functional, organism-based; set-up: dose 20 mg/kg
In short: (§1)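 SD rats received compound orally in 0.5% CMC-Na 30 min before subplantar injection of 0.1 mL 1% carrageenan in saline. Paws were removed at 6 h, homogenized, and iNOS, COX-2 and IL-1β were assessed by Western blot. Triplicate, representative of three experiments.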

Rattus norvegicus [7] = test: Antiinflammatory activity in rat paw edema model assessed as inhibition of carrageenan-induced IL-1beta protein expression in paw tissue at 20 mg/kg, po administered 30 mins prior to carrageenan challenge measured after 6 hrs by Western blotting analysis relative to vehicle-treated control; format: functional, organism-based; set-up: dose 20 mg/kg; in short: as §1
RAW264.7 [8] = test: Antiinflammatory activity in mouse RAW264.7 cells assessed as inhibition of LPS-induced COX2 protein expression at 10 uM after 16 hrs by Western blotting analysis relative to control; format: functional
In short: (§2)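 RAW 264.7 cells given LPS (1 μg/mL) with or without compound for 16 h. Cell lysates were Western blotted for iNOS and COX-2 (6−15% SDS-PAGE, PVDF, ECL detection). Performed in triplicate.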

RAW264.7 [9] = test: Antiinflammatory activity in mouse RAW264.7 cells assessed as inhibition of LPS-induced COX2 protein expression at 20 uM after 16 hrs by Western blotting analysis relative to control; format: functional; in short: as §2
RAW264.7 [10] = test: Antiinflammatory activity in mouse RAW264.7 cells assessed as inhibition of LPS-induced COX2 protein expression at 40 uM after 16 hrs by Western blotting analysis relative to control; format: functional; in short: as §2
[11] = molecular target: Transcription factor p65 (Mus musculus) (UniProt Q04207); test: Inhibition of LPS-induced NFkappaB P65 protein nuclear translocation in mouse RAW264.7 cells at 20 uM after 30 mins by Western blotting analysis relative to control; format: cell-based
In short: (§3)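 Macrophages were exposed to compound for 30 min before LPS stimulation, with proteins extracted 30 min later. Nuclear extracts were prepared in Tris/KCl/NP-40 lysis buffer, then 420 mM NaCl buffer, and the cytosolic fraction was kept for IκB-α. Western blot on PVDF with ECL detection. Tests in triplicate; representative of three separate experiments.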

RAW264.7 [12] = test: Inhibition of LPS-induced NFkappaB transcriptional activity in mouse RAW264.7 cells assessed as […] at 10 uM after 30 mins by Western blotting analysis relative to control; format: cell-based; in short: as §3
RAW264.7 [13] = test: Inhibition of LPS-induced NFkappaB transcriptional activity in mouse RAW264.7 cells assessed as […] at 20 uM after 30 mins by Western blotting analysis relative to control; format: cell-based; in short: as §3
[14] = molecular target: Transcription factor p65 (Mus musculus) (UniProt Q04207); test: Inhibition of LPS-induced NF-kappaB p65 binding to DNA in mouse RAW264.7 cells at 10 to 40 uM after 1.5 hrs by spectrophotometry in presence of wild type oligonucleotide; format: cell-based
RAW264.7 [15] = test: Antiinflammatory activity in mouse RAW264.7 cells assessed as inhibition LPS-induced TNF-alpha protein expression at 10 uM after 4 hrs by Western blotting analysis relative to control; format: functional
RAW264.7 [16] = test: Antiinflammatory activity in mouse RAW264.7 cells assessed as inhibition LPS-induced TNF-alpha protein expression at 20 uM after 4 hrs by Western blotting analysis relative to control; format: functional
RAW264.7 [17] = test: Antiinflammatory activity in mouse RAW264.7 cells assessed as inhibition LPS-induced IL-1beta protein expression at 20 uM after 4 hrs by Western blotting analysis; format: functional
In short: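 RAW 264.7 cells stimulated with LPS (1 μg/mL) with or without compound for 4 h. Lysates were resolved by 6−15% SDS-PAGE and blotted to PVDF. Blocked in 5% milk/PBST, primary antibody overnight at 4 °C, secondary antibody 2 h, detected by ECL. Triplicate, representative of three experiments.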

In the case of C=C1C(=O)O[C@@H]2[C@@H]3[C@@]4(C=C[C@@]3(C)[C@]3(C4)C(=O)O[C@@H]4[C@H]5C(C)=CC[C@H]5[C@](C)(O)C[C@H](OC(C)=O)[C@H]43)[C@](C)(O)CC[C@@H]12, the IC50 (RAW264.7 [1]) is reported as 6.7 µM, the inhibition (RAW264.7 [1]) is reported as “Dose-dependent effect” and the inhibition (RAW264.7 [2]) is reported as “Active”. The inhibition [3] was “Active”, the inhibition [4] was “inactive” and the inhibition in vivo at 10 mg/kg (Rattus norvegicus [5]) was 22%. The inhibition (Rattus norvegicus [6]) was “Active”, the inhibition (Rattus norvegicus [7]) was “Active” and the “fold change (FC)” value (RAW264.7 [8]) was 0.52. For the same compound, the “fold change (FC)” value (RAW264.7 [9]) was 0.2, the “fold change (FC)” value (RAW264.7 [10]) was 0.15 and the fold change (FC) [11] was 0.63. For the same compound, the fold change (FC) (RAW264.7 [12]) was 1.91, the fold change (FC) (RAW264.7 [13]) was 1.85 and the inhibition [14] was “inactive”. For the same compound, the “fold change (FC)” value (RAW264.7 [15]) was 0.9, the “fold change (FC)” value (RAW264.7 [16]) was 0.76 and the “fold change (FC)” value (RAW264.7 [17]) was 0.67.
